Test results as given in publication PMC9706633 (Poultry Science, 2022).
“Also recorded” adds a separate entry of the source.

What was measured:
CCK2R = settings: mammals, ref Noble and Roques, 2002, Miller and Gao, 2008, cited from earlier work; for binding affinities of CCK-8S and CCK-8NS to CCK2R compared: in words
[1] = test system: CHO cells transfected with the empty pcDNA3.1(+) vector; test: pGL4-SRE-luciferase negative control, CHO cells with empty pcDNA3.1; format: cell-based, Chinese hamster; settings: 6 h
Outline: (§1)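 CHO cells (DMEM, 10% FBS, penicillin/streptomycin, 37°C, 5% CO2) seeded a day ahead and co-transfected (jetPRIME) with 250 ng empty pcDNA3.1 plus 750 ng reporter: CRE (cAMP/PKA), NFAT-RE (calcium) or SRE (MAPK/ERK). After 24 h, cells were replated in 96-well plates and grown 24 h. They were then exposed to test peptide at 10−12–10−6 M in DMEM for 6 h, lysed, and read for luciferase.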

[2] = test system: CHO cells transfected with the empty pcDNA3.1(+) vector; test: pGL3-CRE-luciferase negative control, CHO cells with empty pcDNA3.1; format: cell-based, Chinese hamster; settings: 6 h
Outline: as §1

cCCK1R [3] = test: pGL3-NFAT-RE-luciferase reporter assay; format: cell-based, chicken; settings: read-out: EC50, calcium mobilization, CHO cells expressing cCCK1R, peptide 10^−12 M - 10^−6 M, 6 h, triplicates (N = 3)
Outline: (§2)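 CHO cells were grown in DMEM with 10% FBS at 37°C and 5% CO2. They were transiently co-transfected with 250 ng of chicken receptor plasmid (empty pcDNA3.1 as control) and 750 ng of reporter construct using jetPRIME. After 24 h, cells were reseeded and grown a further 24 h. Test peptide was then applied in DMEM, and lysate luciferase was measured. Data are mean ± SEM.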

cCCK2R [4] = test: pGL3-NFAT-RE-luciferase reporter assay; format: cell-based, chicken; settings: read-out: EC50, calcium mobilization, CHO cells expressing cCCK2R, peptide 10^−12 M - 10^−6 M, 6 h, triplicates (N = 3)
Outline: as §2

cCCK1R [5] = test: pGL4-SRE-luciferase reporter assay; format: cell-based, chicken; settings: read-out: EC50, MAPK/ERK signaling pathway, CHO cells expressing cCCK1R, peptide 10^−12 M - 10^−6 M, 6 h, triplicates (N = 3)
Outline: as §2

cCCK2R [6] = test: pGL3-CRE-luciferase reporter assay; format: cell-based, chicken; settings: read-out: EC50, cAMP/PKA signaling pathway, CHO cells expressing cCCK2R, peptide 10^−12 M - 10^−6 M, 6 h, triplicates (N = 3)
cCCK1R [7] = test: Western blot of CREB phosphorylation, CHO cells expressing cCCK1R; format: cell-based, chicken; settings: 10 nM, 10 min, normalized by β-actin, N = 4
Outline: (§3)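 CHO cells transfected with 1000 ng chicken CCK1R or CCK2R expression plasmid, grown in 24-well plates at 37 °C. At 24 h post-transfection, cells were exposed to test peptide (10 nM, 10 min), lysed, and immunoblotted with phospho-ERK1/2 (Thr202/Tyr204) and phospho-CREB (Ser133) rabbit mAbs. Densitometric bands normalized to β-actin, expressed as fold of untreated control; mean ± SEM, N = 4; t-test or ANOVA/Dunnett.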

cCCK1R [8] = test: Overall activation of cCCK1R; set-up: species or system chicken; settings: 3 cell-based luciferase reporter systems and western blots; CHO cells; in words
cCCK2R [9] = test: pGL4-SRE-luciferase reporter assay; format: cell-based, chicken; settings: read-out: EC50, MAPK/ERK signaling pathway, CHO cells expressing cCCK2R, peptide 10^−12 M - 10^−6 M, 6 h, triplicates (N = 3)
Outline: as §2

cCCK1R [10] = test: pGL3-CRE-luciferase reporter assay; format: cell-based, chicken; settings: read-out: EC50, cAMP/PKA signaling pathway, CHO cells expressing cCCK1R, peptide 10^−12 M - 10^−6 M, 6 h, triplicates (N = 3)
Outline: as §2

cCCK2R [11] = test: Western blot of CREB phosphorylation, CHO cells expressing cCCK2R; format: cell-based, chicken; settings: 10 nM, 10 min, normalized by β-actin, N = 4
Outline: as §3

cCCK2R [12] = test: Western blot of ERK1/2 phosphorylation, CHO cells expressing cCCK2R; format: cell-based, chicken; settings: 10 nM, 10 min, normalized by β-actin, N = 4
Outline: as §3

cCCK2R [13] = test: Overall activation of cCCK2R; set-up: species or system chicken; settings: 3 cell-based luciferase reporter systems and western blots; CHO cells; in words
cCCK1R [14] = test: Western blot of ERK1/2 phosphorylation, CHO cells expressing cCCK1R; format: cell-based, chicken; settings: 10 nM, 10 min, normalized by β-actin, N = 4
Outline: as §3

[15] = test system: CHO cells transfected with the empty pcDNA3.1(+) vector; test: pGL3-NFAT-RE-luciferase negative control, CHO cells with empty pcDNA3.1; format: cell-based, Chinese hamster; settings: 6 h
Outline: as §1

Substance | binding affinities of CCK-8S and CCK-8NS to CCK2R compared (CCK2R) | binding affinity to CCK2R, fold higher than CCK-4 (CCK2R) [fold] | effect on pGL4-SRE-luciferase activity in empty-vector CHO cells ([1]; N = 3) | effect on pGL4-SRE-luciferase activity in empty-vector CHO cells ([1]; N = 3, listed as CCK-8S) | effect on pGL3-CRE-luciferase activity in empty-vector CHO cells ([2]; N = 3) | effect on pGL3-CRE-luciferase activity in empty-vector CHO cells ([2]; N = 3, listed as CCK-8S) | EC50 (cCCK1R [3]) [nM] | EC50 (cCCK2R [4]) [nM] | EC50 (cCCK1R [5]) [nM] | EC50 (cCCK2R [6]) [nM] | CREB phosphorylation (pCREB) (cCCK1R [7]) | activation of cCCK1R, overall (cCCK1R [8]) | EC50 (cCCK2R [9]) [nM] | EC50 (cCCK1R [10]) [nM] | CREB phosphorylation (pCREB) (cCCK2R [11]) | ERK1/2 phosphorylation (pERK1/2) (cCCK2R [12]) | activation of cCCK2R, overall (cCCK2R [13]) | ERK1/2 phosphorylation (pERK1/2) (cCCK1R [14]) | effect on pGL3-NFAT-RE-luciferase activity in empty-vector CHO cells ([15]; N = 3) | effect on pGL3-NFAT-RE-luciferase activity in empty-vector CHO cells ([15]; N = 3, listed as CCK-8S)
CCK-8NS: non-sulfated octapeptide of CCK | similar | 10 | – | – | – | – | – | – | – | – | – | – | – | – | – | – | – | – | – | –
DYMGWMDF [cCCK-8S, (Tyr (SO3H)^27) Cholecystokinin fragment 26-33 amide] | similar | – | no effect | no response | no effect | no response | 5.41 ± 1.15 | 1.93 ± 0.7 | 0.32 ± 0.26 | 29.6 ± 7.68 | potently enhance CREB phosphorylation | potently activated; also recorded: can potently activate cCCK1R; also recorded: activated preferentially | 1.16 ± 0.61 | 5.76 ± 1.55 | potently enhance CREB phosphorylation | strongly enhance ERK1/2 phosphorylation | can potently activate cCCK2R | strongly enhance ERK1/2 phosphorylation | no effect | no response
